A selection: hits, their analogues and other compounds. The true share with any hit is near 2.2%.
SMARCA2 activ = increases SMARCA2 function in MMTV reporter cells; MG213 cells, MMTV-luciferase reporter, dexamethasone, overnight; activation, % at 9.1 µM; 370,000 tested, 1% active; AID 652017; in the data active = activation above about 7.8%;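 note: 0% = vehicle wells and 100% = reference activator wells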
COUP-TFII inh = blocks human COUP-TFII nuclear receptor. AID 686940. 370,000 tested, 0.7% active. HEK293T NGFI-A luciferase reporter, luminescence. P24468. inhibition, % at 8.6 µM;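 active = inhibition above a per-plate cutoff, mean inhibition of test wells between control levels plus 3 SD, cut at about 38% in these data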;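 note: cells cotransfected with COUP-TFII expression vector driving the NGFI-A reporter; 0% = median of COUP-TF2 test wells and 100% = reporter-only cells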
NR2E3 ag-1 = agonists of human nuclear receptor NR2E3 | Q9Y5X4 | 320,000 tested, 0.12% active | inhibition of corepressor binding, % at 4.78 µM | AID 2300 | GST-NR2E3/biotin-RetCOR TR-FRET, 1536-well;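 active = percent inhibition above the cutoff of mean plus 3 SD of all tested compounds, set per screening campaign, cut at about 20% in these data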;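 note: 0% = DMSO wells and 100% = biotin wells as full block of FRET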
Target sequence (Q9Y5X4 whole entry, looked up): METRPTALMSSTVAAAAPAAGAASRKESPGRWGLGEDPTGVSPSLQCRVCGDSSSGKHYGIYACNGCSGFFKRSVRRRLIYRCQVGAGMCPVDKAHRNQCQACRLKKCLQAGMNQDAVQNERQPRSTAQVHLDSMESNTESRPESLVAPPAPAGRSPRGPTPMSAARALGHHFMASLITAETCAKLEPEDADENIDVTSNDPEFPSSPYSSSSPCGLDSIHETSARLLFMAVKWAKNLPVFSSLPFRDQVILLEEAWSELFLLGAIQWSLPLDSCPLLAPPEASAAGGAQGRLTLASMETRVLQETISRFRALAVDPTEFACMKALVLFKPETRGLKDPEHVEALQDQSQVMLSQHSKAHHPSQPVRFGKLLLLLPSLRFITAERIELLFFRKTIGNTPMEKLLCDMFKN
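system = GST-tagged NR2E3 plus biotinylated RetCOR corepressor | input = 1.35 nM GST-NR2E3 | also added = 7 nM biotin-RetCOR | schedule = 5 h incubation at 4 °C | measured by = TR-FRET with europium anti-GST and streptavidin-D2, 340 nm excitation | read-out = percent loss of FRET ratio relative to control wells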
GalR3 antagonist = antagonists of human GalR3. O60755. HEK293 GalR3-CNG cAMP membrane potential fluorescence; galR3 body fused to GalR1 C-terminus. inhibition, % at 3 µM. 360,000 tested, 0.44% active;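 active = inhibition above the screen-wide average plus 3 SD, cut at about 13% in these data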;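 note: forskolin and galanin both at EC90 stimulate the cells; cAMP rise reported by CNG channel membrane potential dye signal; 0% = forskolin plus galanin with DMSO and 100% = forskolin alone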
NR2E3 ag-2 = human photoreceptor-specific nuclear receptor agonism; 360,000 tested, 0.35% active; Q9Y5X4; inhibition of corepressor binding, % at 3.98 µM; CHO-S Gal4-NCOR/VP16-NR2E3 two-hybrid, luciferase; AID 602229;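 active = inhibition above the mean of all tested compounds plus 3 SD, cut at about 70% in these data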;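 note: 0% = DMSO with NR2E3 transfected cells and 100% = cells lacking NR2E3 construct; higher means lower luciferase signal from less NR2E3 corepressor binding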
Gal4-VP16 ctr = counter-screen for COUP-TFII antagonists: inhibitors of VP16; 2,500 tested, 25% active; shares compounds with COUP-TFII inh; HEK293 Gal4-VP16 luciferase reporter, luminescence; inhibition, % at 8.5 µM; AID 687007; in the data active = inhibition above about 13%
NR2F2 inh conf = COUP-TFII (NR2F2) inhibition, confirmation assay; shares compounds with COUP-TFII inh; HEK293 NGFI-A luciferase reporter, luminescence; inhibition, % at 8.5 µM; 2,500 tested, 45% active; AID 687008;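 active = mean inhibition over three repeats above a set limit taken from the earlier primary screen, cut at about 38% in these data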;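 note: 100% = cells given the luciferase reporter alone without the COUP-TF2 vector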
An asterisk follows results filed as active.

What do the screens show for `Cc1cc(C)c(NC(=O)CSc2cccc[n+]2[O-])c(C)c1`?
SMARCA2 activ: -1.6; COUP-TFII inh: 11.2; GalR3 antagonist: -3.5; NR2E3 ag-2: -1.0

How did O=C(OC12CCCN(C1)/C(=C/c1ccncc1)C2)c1ccc(Cl)cc1 (stereo not drawn) do in these assays?
SMARCA2 activ: -4.6; COUP-TFII inh: 33.9

How did COc1cccc2cc(C(=O)N3CCCCC3C)c(=O)oc12 (stereo not drawn) do in these assays?
SMARCA2 activ: -0.5; COUP-TFII inh: -5.6; NR2E3 ag-1: -2.8; GalR3 antagonist: -2.6; NR2E3 ag-2: 5.1

Results for O=C(O)CNS(=O)(=O)c1ccc(Br)s1 ?
SMARCA2 activ: 0.5; COUP-TFII inh: 2.9; NR2E3 ag-1: -3.2; GalR3 antagonist: 0.3; NR2E3 ag-2: -18.6

What do the screens show for `CN(C)c1cc(Nc2ccc(O)cc2)c([N+](=O)[O-])c2nonc12`?
SMARCA2 activ: -0.9; COUP-TFII inh: 1.5; NR2E3 ag-1: -0.7; GalR3 antagonist: 5.0; NR2E3 ag-2: -19.6

Results for Brc1ccc2[nH]c3c(N4CCc5ccccc5C4)ncnc3c2c1 ?
NR2E3 ag-1: 0.1

What do the screens show for `CCN(CC)C(=S)SCC(=O)Nc1ccc(S(N)(=O)=O)cc1`?
SMARCA2 activ: 3.7; COUP-TFII inh: -20.3; NR2E3 ag-1: 4.7; GalR3 antagonist: -5.0; NR2E3 ag-2: 5.0

Results for Cc1ccc(NC(=O)NCCCCc2ccccc2)cc1 ?
SMARCA2 activ: 2.5; COUP-TFII inh: 7.2; NR2E3 ag-1: -3.0; GalR3 antagonist: -0.6; NR2E3 ag-2: -42.5

What do the screens show for `COC(=O)c1ccc2nc(NC(=O)C(C)(C)C)sc2c1`?
SMARCA2 activ: -5.1; COUP-TFII inh: 66.4*; NR2E3 ag-1: 2.4; GalR3 antagonist: -6.2; NR2E3 ag-2: -16.8; Gal4-VP16 ctr: -75.3; NR2F2 inh conf: 35.1

Results for Cc1nc2ccc(NC(=O)c3ccc(S(=O)(=O)N(C)c4ccccc4)cc3)cc2s1 ?
SMARCA2 activ: -6.7; COUP-TFII inh: 49.1*; NR2E3 ag-1: 5.3; GalR3 antagonist: -11.3; NR2E3 ag-2: -11.8; Gal4-VP16 ctr: -17.9; NR2F2 inh conf: 7.7

How did Cn1c(=O)cc(OCCCC(=O)Nc2cc(-c3cn[nH]c3)ccn2)c2ccccc21 do in these assays?
COUP-TFII inh: 54.7*; Gal4-VP16 ctr: 34.7*; NR2F2 inh conf: 36.5

How did O=C1CCCCCN1C(=O)c1ccccc1 do in these assays?
SMARCA2 activ: -0.3; COUP-TFII inh: 7.0; GalR3 antagonist: -4.9; NR2E3 ag-2: -18.0

How did CN(C)S(=O)(=O)c1cccc(NC(=O)c2ccc(N3CCCC3=O)cc2)c1 do in these assays?
SMARCA2 activ: -5.5; COUP-TFII inh: -1.1; GalR3 antagonist: -3.9; NR2E3 ag-2: 17.6

What do the screens show for `Cc1ccc(C2=[N+]([O-])C3(CCCCC3=O)N(O)C2(C)C)cc1` (stereo not drawn)?
SMARCA2 activ: -9.0; COUP-TFII inh: 80.2*; NR2E3 ag-1: -4.3; GalR3 antagonist: -2.0; NR2E3 ag-2: 8.1; Gal4-VP16 ctr: -5.8; NR2F2 inh conf: -6.7

Results for Cc1ccc(-n2nc3c(=O)n(C(C)C(=O)NCc4ccccc4Cl)nc(C)c3c2C)cc1 (stereo not drawn) ?
SMARCA2 activ: -3.5; COUP-TFII inh: 47.5*; NR2E3 ag-1: 1.4; GalR3 antagonist: -4.0; NR2E3 ag-2: 31.9; Gal4-VP16 ctr: 4.9; NR2F2 inh conf: 38.7*

How did COc1cccc(Oc2ccc(S(=O)(=O)N3CCOCC3)cc2[N+](=O)[O-])c1 do in these assays?
SMARCA2 activ: -2.5; COUP-TFII inh: 44.2*; GalR3 antagonist: -4.7; NR2E3 ag-2: -68.9; Gal4-VP16 ctr: -9.0; NR2F2 inh conf: 0.1

Results for c1ccc2c(c1)[nH]c1c(N3CCSCC3)ncnc12 ?
SMARCA2 activ: -2.1; COUP-TFII inh: 25.6; NR2E3 ag-1: 0.8; GalR3 antagonist: -0.6; NR2E3 ag-2: 21.6

How did COc1ccc(NC(=O)c2cc([N+](=O)[O-])ccc2O)cc1 do in these assays?
SMARCA2 activ: -8.4; COUP-TFII inh: 68.9*; NR2E3 ag-1: -0.8; GalR3 antagonist: -10.5; NR2E3 ag-2: 31.2; Gal4-VP16 ctr: 39.4*; NR2F2 inh conf: 61.1*
